Measured values: ChEMBL document CHEMBL3826901, “Design, synthesis, and mode of action studies of a mitomycin tetramer inducing double activations with a single probe” (Bioorg Med Chem, 2016)

Legend:
Escherichia coli [1] = experiment: Induction of interstrand cross-linking in EcoR1-linearized Escherichia coli pBR322 plasmid DNA at 0.10 mM after 2 hrs using 5 equiv of Et3P by ethidium bromide staining based alkaline agarose gel electrophoresis
Method in brief: (§1)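 EcoRI-linearized pBR322 DNA in aqueous Tris-HCl pH 7.4 was N2-deaerated for 15 min. Mitomycin (from 5 mM DMSO stock) and Et3P (5 equiv) were added, then incubated 2 h at room temperature. Purified DNA was run on a denaturing alkaline agarose gel (40 mM NaOH, 1 mM EDTA) with a HindIII-digested λ marker. The gel was neutralized and ethidium bromide-stained, and the cross-linked band quantified.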

[2] = Prodrug activation in Tris HCl methanolic solution at 0.030 mM at pH 7.4 using 10 equiv of Et3P by UV-visible spectrophotometry; details: buffer, pH 7.4, 30 µM
Method in brief: (§2)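 Mitomycin (from 1.0 mM methanolic stock) was in 0.1 M Tris-HCl methanolic buffer, 'pH' 7.4, at 25 °C. Nucleophile was added from methanolic stock (final 0.06–1.5 mM). UV-vis scans (200–500 nm) ran beyond two half-lives. Pseudo-first-order kobs and t1/2 were derived from 370 nm absorbance. Final 'pH' was within ±0.1 units. Runs were in duplicate and averaged.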

[3] = Prodrug activation in Tris HCl methanolic solution at 0.03 mM at pH 7.4 using 5 equiv of Et3P by UV-visible spectrophotometry; details: buffer, pH 7.4, 30 µM; method in brief: as §2
[4] = Prodrug activation in Tris HCl methanolic solution at 0.015 mM at pH 7.4 using 10 equiv of L-DTT by UV-visible spectrophotometry; details: buffer, pH 7.4, 15 µM; method in brief: as §2
[5] = Prodrug activation in Tris HCl methanolic solution at 0.015 mM at pH 7.4 using 20 equiv of GSH by UV-visible spectrophotometry; details: buffer, pH 7.4, 15 µM; method in brief: as §2
[6] = Prodrug activation in Tris HCl methanolic solution at 0.015 mM at pH 7.4 using 20 equiv of L-DTT by UV-visible spectrophotometry; details: buffer, pH 7.4, 15 µM; method in brief: as §2
[7] = Prodrug activation in Tris HCl methanolic solution at 0.015 mM at pH 7.4 using 5 equiv of Et3P by UV-visible spectrophotometry; details: buffer, pH 7.4, 15 µM; method in brief: as §2
[8] = Prodrug activation in Tris HCl methanolic solution at 0.015 mM at pH 7.4 using 10 equiv of Et3P by UV-visible spectrophotometry; details: buffer, pH 7.4, 15 µM; method in brief: as §2
[9] = Prodrug activation in Tris HCl methanolic solution at 0.015 mM at pH 7.4 using 20 equiv of Et3P by UV-visible spectrophotometry; details: buffer, pH 7.4, 15 µM; method in brief: as §2
[10] = Prodrug activation in Tris HCl methanolic solution at 0.015 mM at pH 7.4 using 50 equiv of Et3P by UV-visible spectrophotometry; details: buffer, pH 7.4, 15 µM; method in brief: as §2
[11] = Prodrug activation in Tris HCl methanolic solution assessed as half-life at 0.015 mM at pH 7.4 using 10 equiv of L-DTT by UV-visible spectrophotometry; details: buffer, pH 7.4, 15 µM; method in brief: as §2
[12] = Prodrug activation in Tris HCl methanolic solution assessed as half-life at 0.015 mM at pH 7.4 using 20 equiv of L-DTT by UV-visible spectrophotometry; details: buffer, pH 7.4, 15 µM; method in brief: as §2
[13] = Prodrug activation in Tris HCl methanolic solution assessed as half-life at 0.015 mM at pH 7.4 using 20 equiv of GSH by UV-visible spectrophotometry; details: pH 7.4, 15 µM; method in brief: as §2
[14] = Prodrug activation in Tris HCl methanolic solution assessed as half-life at 0.015 mM at pH 7.4 using 5 equiv of Et3P by UV-visible spectrophotometry; details: buffer, pH 7.4, 15 µM; method in brief: as §2
[15] = Prodrug activation in Tris HCl methanolic solution assessed as half-life at 0.015 mM at pH 7.4 using 10 equiv of Et3P by UV-visible spectrophotometry; details: buffer, pH 7.4, 15 µM; method in brief: as §2
[16] = Prodrug activation in Tris HCl methanolic solution assessed as half-life at 0.015 mM at pH 7.4 using 20 equiv of Et3P by UV-visible spectrophotometry; details: buffer, pH 7.4, 15 µM; method in brief: as §2
[17] = Prodrug activation in Tris HCl methanolic solution assessed as half-life at 0.015 mM at pH 7.4 using 50 equiv of Et3P by UV-visible spectrophotometry; details: buffer, pH 7.4, 15 µM; method in brief: as §2
Escherichia coli [18] = experiment: Induction of interstrand cross-linking in EcoR1-linearized Escherichia coli pBR322 plasmid DNA at 0.025 mM after 2 hrs using 5 equiv of Et3P by ethidium bromide staining based alkaline agarose gel electrophoresis; method in brief: as §1
Escherichia coli [19] = experiment: Induction of interstrand cross-linking in EcoR1-linearized Escherichia coli pBR322 plasmid DNA at 0.050 mM after 2 hrs using 5 equiv of Et3P by ethidium bromide staining based alkaline agarose gel electrophoresis; method in brief: as §1
Escherichia coli [20] = experiment: Induction of interstrand cross-linking in EcoR1-linearized Escherichia coli pBR322 plasmid DNA at 0.20 mM after 2 hrs using 5 equiv of Et3P by ethidium bromide staining based alkaline agarose gel electrophoresis; method in brief: as §1
[21] = Prodrug activation in Tris HCl methanolic solution at pH 7.4 using 5 equiv of Et3P by UV-visible spectrophotometry; details: buffer

With `CO[C@@]12[C@H](COC(N)=O)C3=C(C(=O)C(C)=C(NCC4CCC(CNC5=C(C)C(=O)C6=C(C5=O)[C@@H](COC(N)=O)[C@@]5(OC)[C@H]7N[C@H]7CN65)SS4)C3=O)N1C[C@@H]1N[C@@H]12` (some centres undefined) the Activity (Escherichia coli [1]) was 40.5% and the K [2] was 1.35 day⁻¹.
In the case of `CO[C@@]12[C@H](COC(N)=O)C3=C(C(=O)C(C)=C(NCC(O)CNC4=C(C)C(=O)C5=C(C4=O)[C@@H](COC(N)=O)[C@@]4(OC)[C@H]6N[C@H]6CN54)C3=O)N1C[C@@H]1N[C@@H]12` (some centres undefined), the Activity (Escherichia coli [1]) is reported as 5% and the Drug metabolism [3] is reported as “metabolite_notdetected”.
In the case of `CO[C@@]12[C@H](COC(N)=O)C3=C(C(=O)C(C)=C(NCC(CNC4=C(C)C(=O)C5=C(C4=O)[C@@H](COC(N)=O)[C@@]4(OC)[C@H]6N[C@H]6CN54)SSC(CNC4=C(C)C(=O)C5=C(C4=O)[C@@H](COC(N)=O)[C@@]4(OC)[C@H]6N[C@H]6CN54)CNC4=C(C)C(=O)C5=C(C4=O)[C@@H](COC(N)=O)[C@@]4(OC)[C@H]6N[C@H]6CN54)C3=O)N1C[C@@H]1N[C@@H]12` (some centres undefined), the K [4] is reported as 0.69 day⁻¹, the K [5] is reported as 1 day⁻¹ and the K [6] is reported as 1.3 day⁻¹. For the same compound, the K [7] was 0.72 day⁻¹, the K [8] was 1.3 day⁻¹ and the K [9] was 2.9 day⁻¹. For the same compound, the K [10] was 6.9 day⁻¹, the t1/2 [11] was 24 h and the t1/2 [12] was 12.7 h. For the same compound, the t1/2 [13] was 16.6 h, the t1/2 [14] was 23 h and the t1/2 [15] was 12.7 h. For the same compound, the t1/2 [16] was 5.76 h, the t1/2 [17] was 2.4 h and the Activity (Escherichia coli [18]) was 17%. It also gave an Activity (Escherichia coli [19]) of 41%, an Activity (Escherichia coli [1]) of 51% and an Activity (Escherichia coli [20]) of 68%.
In the case of `CO[C@@]12[C@H](COC(N)=O)C3=C(C(=O)C(C)=C(N)C3=O)N1C[C@@H]1N[C@@H]12` [MITOMYCIN], the Activity (Escherichia coli [20]) is reported as 2% and the Drug metabolism [21] is reported as “metabolite_notdetected”.
